Source: ChEMBL document CHEMBL1136010, “Synthesis and evaluation of indenopyrazoles as cyclin-dependent kinase inhibitors. 3. Structure activity relationships at C3(1,2)” (J Med Chem, 2002)

Legend:
[1] = target: Cyclin-dependent kinase 4/cyclin D1 (Homo sapiens, UniProt P11802); test: Inhibitory concentration against Cyclin-dependent kinase 4-cyclin D1; type: protein-complex assay
In short: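 CDK4/cyclin D1 came from extracts of insect cells dually infected with baculovirus vectors. Reactions were started with 4 units of enzyme, run 15 min at room temperature, and stopped with EDTA. Product was captured on GSH-Sepharose and counted by scintillation.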

[2] = target: Cyclin-dependent kinase 2/cyclin E (Homo sapiens, UniProt P24941); test: Inhibitory concentration against Cyclin-dependent kinase 2-cyclin E; type: protein-complex assay
HCT-116 = test: Inhibition of HCT116 colon carcinoma cell proliferation; type: functional, cell-based; conditions: Homo sapiens
In short: (§1)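 SRB colorimetric growth assay. Exponentially growing cells were seeded so they would undergo 3-5 doublings before reaching 85% confluence. Graded compound concentrations were added 18 h later, and cells were incubated 5 days at 37 °C in 5% CO2. Cells were fixed with cold TCA for 1 h at 4 °C, stained with 0.4% SRB in 1% acetic acid, solubilized in 10 mM Tris base, and OD read at 570 nm.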

NCI-H460 = test: Inhibition of NCI-H460 cell proliferation; type: functional, cell-based; conditions: Homo sapiens; in short: as §1
AG1523 = test: Effective concentration against normal human fibroblast cell line AG1523; type: functional, cell-based
In short: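 Normal human foreskin fibroblasts AG1523 were seeded at a density giving confluence and contact inhibition of growth. Graded compound concentrations were added 18 h later, and cells were incubated 6 days at 37 °C in 5% CO2. Death effects were scored by SRB colorimetry: cold TCA fixation, 0.4% SRB stain, Tris base solubilization, OD at 570 nm.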

[3] = target: Cyclin-dependent kinase 1/cyclin B (Homo sapiens, UniProt P06493); test: Inhibition of Cyclin-dependent kinase 1-cyclin B; type: protein-complex assay
Protein kinase C (PKC) = test: Inhibition of Protein kinase C; type: protein assay
HT-1080 = test: Inhibition of HT1080 cell proliferation; type: functional, cell-based; conditions: Homo sapiens; in short: as §1
B16 = test: Inhibitory activity against B16-F1 cell line; type: functional, cell-based; conditions: Mus musculus
[4] = target: cAMP-dependent protein kinase (PKA) (Homo sapiens, UniProt P22694+P17612+P22612); test: Inhibition of Protein kinase A (PKA); type: protein assay
MIA PaCa-2 = test: Inhibition of MiaPaCa2 cell proliferation; type: functional, cell-based; conditions: Homo sapiens; in short: as §1
[5] = target: Tyrosine-protein kinase ABL1 (Homo sapiens, UniProt P00519); test: Inhibition of c-Abl tyrosine kinase
HT-29 = test: Inhibition of HT-29 cell proliferation; type: functional, cell-based; conditions: Homo sapiens; in short: as §1
PC-3 = test: Inhibition of PC3 cell proliferation; type: functional, cell-based; conditions: Homo sapiens; in short: as §1

Cyclin-dependent kinase 4/cyclin D1, sequence (P11802 whole entry): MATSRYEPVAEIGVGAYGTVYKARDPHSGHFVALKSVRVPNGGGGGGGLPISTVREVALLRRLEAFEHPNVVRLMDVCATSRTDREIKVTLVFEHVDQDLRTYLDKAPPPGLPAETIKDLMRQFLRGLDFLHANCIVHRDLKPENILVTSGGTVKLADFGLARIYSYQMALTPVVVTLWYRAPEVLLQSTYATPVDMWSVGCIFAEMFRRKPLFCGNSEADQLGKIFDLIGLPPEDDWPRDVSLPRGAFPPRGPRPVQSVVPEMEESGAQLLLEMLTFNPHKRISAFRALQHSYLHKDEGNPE
Cyclin-dependent kinase 4/cyclin D1, sequence (P24385 whole entry, further chain): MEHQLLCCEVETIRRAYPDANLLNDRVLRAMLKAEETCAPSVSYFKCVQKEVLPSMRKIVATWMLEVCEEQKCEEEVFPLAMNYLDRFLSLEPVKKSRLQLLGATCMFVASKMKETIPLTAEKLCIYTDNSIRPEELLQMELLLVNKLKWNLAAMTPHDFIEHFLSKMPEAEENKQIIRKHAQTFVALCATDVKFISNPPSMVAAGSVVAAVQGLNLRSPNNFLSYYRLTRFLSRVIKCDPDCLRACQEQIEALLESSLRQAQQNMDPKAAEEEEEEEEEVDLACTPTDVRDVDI
Tyrosine-protein kinase ABL1, sequence (P00519 whole entry): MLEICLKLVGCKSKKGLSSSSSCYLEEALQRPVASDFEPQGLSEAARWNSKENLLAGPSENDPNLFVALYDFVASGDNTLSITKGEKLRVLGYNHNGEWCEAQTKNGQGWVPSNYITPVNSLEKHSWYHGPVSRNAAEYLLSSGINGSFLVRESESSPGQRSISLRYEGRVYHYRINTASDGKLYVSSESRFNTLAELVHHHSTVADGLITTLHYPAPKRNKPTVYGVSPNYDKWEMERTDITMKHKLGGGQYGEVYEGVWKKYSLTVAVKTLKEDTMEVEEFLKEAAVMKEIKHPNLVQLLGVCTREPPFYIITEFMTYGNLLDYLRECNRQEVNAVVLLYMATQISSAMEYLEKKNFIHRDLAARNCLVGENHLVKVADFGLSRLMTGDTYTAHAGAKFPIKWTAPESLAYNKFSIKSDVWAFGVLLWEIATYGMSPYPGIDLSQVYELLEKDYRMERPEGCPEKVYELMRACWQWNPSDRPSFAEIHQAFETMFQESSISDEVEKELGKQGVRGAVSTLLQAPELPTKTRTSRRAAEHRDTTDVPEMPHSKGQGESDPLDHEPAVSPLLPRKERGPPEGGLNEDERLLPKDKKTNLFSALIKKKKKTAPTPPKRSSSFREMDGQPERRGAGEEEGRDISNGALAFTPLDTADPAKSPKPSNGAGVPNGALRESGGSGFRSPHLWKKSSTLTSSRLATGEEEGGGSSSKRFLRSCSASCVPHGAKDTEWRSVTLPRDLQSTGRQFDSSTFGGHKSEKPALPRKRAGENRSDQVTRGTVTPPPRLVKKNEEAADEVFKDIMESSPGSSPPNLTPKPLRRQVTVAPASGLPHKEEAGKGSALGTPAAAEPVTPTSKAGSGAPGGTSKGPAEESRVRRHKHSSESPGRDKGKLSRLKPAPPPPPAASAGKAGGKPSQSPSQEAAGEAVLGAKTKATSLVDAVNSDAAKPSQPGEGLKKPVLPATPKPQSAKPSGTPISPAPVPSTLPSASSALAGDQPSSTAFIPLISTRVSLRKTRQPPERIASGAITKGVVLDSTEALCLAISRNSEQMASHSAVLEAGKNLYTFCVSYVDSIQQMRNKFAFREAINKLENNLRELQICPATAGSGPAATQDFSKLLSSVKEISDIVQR

Structure (SMILES) | IC50 [1] [nM] | IC50 [2] [nM] | also measured
CCOc1ccc(-c2[nH]nc3c2C(=O)c2c(NC(C)=O)cccc2-3)cc1 | > 580 | > 400 | 
CCc1[nH]nc2c1C(=O)c1c(NC(=O)CN3CCC(C(N)=O)CC3)cccc1-2 | > 2600 | > 130 | 
NC(=O)Nc1cccc2c1C(=O)c1c-2n[nH]c1C1CCCCC1 | > 810 | 140 | 
CC(=O)Nc1cccc2c1C(=O)c1c-2n[nH]c1-c1ccc(O)cc1 | 2300 | 530 | 
CC(=O)Nc1cccc2c1C(=O)c1c-2n[nH]c1-c1ccc(N2CCOCC2)cc1 | 860 | 370 | 
CN1CCN(CC(=O)Nc2cccc3c2C(=O)c2c-3n[nH]c2-c2ccc(N3CCOCC3)cc2)CC1 | 190 | 42 | 
NC(=O)C1CCN(CC(=O)Nc2cccc3c2C(=O)c2c-3n[nH]c2C2CCCCC2)CC1 | > 570 | 36 | 
CC(=O)Nc1cccc2c1C(=O)c1c-2n[nH]c1CC(C)C | > 3500 | > 3500 | 
NC(=O)Nc1cccc2c1C(=O)c1c-2n[nH]c1-c1cccs1 | 150 | 11 | IC50 (HCT-116): 41 nM
Cc1ccsc1-c1[nH]nc2c1C(=O)c1c(NC(N)=O)cccc1-2 | 350 | 17 | IC50 (HCT-116): 140 nM
CCc1[nH]nc2c1C(=O)c1c(NC(N)=O)cccc1-2 | > 2000 | 290 | 
CC(=O)Nc1cccc2c1C(=O)c1c(-c3ccco3)n[nH]c1-2 | > 3500 | > 1700 | 
CCOC(=O)c1ccc(-c2[nH]nc3c2C(=O)c2c(NC(N)=O)cccc2-3)s1 | 300 | 130 | 
NC(=O)Nc1cccc2c1C(=O)c1c-2n[nH]c1C1CC1 | 1400 | 140 | 
CCCCc1ccc(-c2[nH]nc3c2C(=O)c2c(NC(C)=O)cccc2-3)cc1 | > 2800 | > 560 | 
CC(C)c1[nH]nc2c1C(=O)c1c(NC(N)=O)cccc1-2 | > 1900 | 84 | 
O=C(CN1CCC(O)CC1)Nc1cccc2c1C(=O)c1c-2n[nH]c1-c1ccc(N2CCOCC2)cc1 | 110 | 85 | 
CC(=O)Nc1cccc2c1C(=O)c1c-2n[nH]c1C1CC1 | > 3700 | 480 | 
CN(C)c1ccc(-c2[nH]nc3c2C(=O)c2c(NC(=O)CN4CCC(CN)CC4)cccc2-3)cc1 | 7 | 15 | IC50 (HCT-116): 74 nM

Structure (SMILES) | IC50 [1] [nM] | IC50 [2] [nM] | also measured
O=C(CN1CCOCC1)Nc1cccc2c1C(=O)c1c-2n[nH]c1-c1ccc(N2CCOCC2)cc1 | 120 | 37 | 
CC(C)c1[nH]nc2c1C(=O)c1c(NC(=O)CN3CCC(CN)CC3)cccc1-2 | 340 | 48 | 
Cc1ccc(-c2[nH]nc3c2C(=O)c2c(NC(N)=O)cccc2-3)s1 | 53 | 13 | IC50 (HCT-116): 29 nM
CC(=O)Nc1cccc2c1C(=O)c1c-2n[nH]c1-c1ccc(N2CCCCC2)cc1 | 680 | 900 | 
CC(=O)Nc1cccc2c1C(=O)c1c-2n[nH]c1C(C)(C)C | > 3500 | 980 | 
NC(=O)C1CCN(CC(=O)Nc2cccc3c2C(=O)c2c-3n[nH]c2C2CC2)CC1 | > 99 | 26 | IC50 (HCT-116): 120 nM
CC(=O)Nc1cccc2c1C(=O)c1c-2n[nH]c1-c1cc(Cl)sc1Cl | > 2600 | > 2600 | 
COc1ccc(-c2[nH]nc3c2C(=O)c2c(NC(=O)CN4CCC(CN)CC4)cccc2-3)cc1 | 13 | 14 | 
CC(=O)Nc1cccc2c1C(=O)c1c-2n[nH]c1-c1sccc1C | > 3100 | 260 | 
CC(=O)Nc1cccc2c1C(=O)c1c-2n[nH]c1-c1cccs1 | 4500 | 180 | 
CCc1[nH]nc2c1C(=O)c1c(NC(C)=O)cccc1-2 | > 3900 | 1500 | 
Cc1cc(-c2[nH]nc3c2C(=O)c2c(NC(N)=O)cccc2-3)c(C)s1 | > 1500 | 61 | 
NC(=O)Nc1cccc2c1C(=O)c1c-2n[nH]c1-c1ccsc1 | 67 | 9 | IC50 (HCT-116): 360 nM
CC(=O)Nc1cccc2c1C(=O)c1c(-c3ccc(C)cc3)n[nH]c1-2 | 490 | 160 | 
NC(=O)Nc1cccc2c1C(=O)c1c(-c3csc(Cl)c3)n[nH]c1-2 | 57 | 13 | IC50 (NCI-H460): 240 nM; EC50 (AG1523): > 29000 nM; IC50 [3]: 44 nM; IC50 (Protein kinase C (PKC)): > 58000 nM; IC50 (HT-1080): 490 nM; IC50 (HCT-116): 130 nM; IC50 (B16): 200 nM; IC50 [4]: > 58000 nM; IC50 (MIA PaCa-2): 260 nM; IC50 [5]: > 60000 nM; IC50 (HT-29): > 2900 nM; IC50 (PC-3): 690 nM
CC(=O)Nc1cccc2c1C(=O)c1c(-c3ccccc3)n[nH]c1-2 | 840 | 240 | 
CC(=O)Nc1cccc2c1C(=O)c1c-2n[nH]c1C | > 4200 | 11000 | 
CN(C)c1ccc(-c2[nH]nc3c2C(=O)c2c(NC(=O)CN4CCOCC4)cccc2-3)cc1 | 110 | 36 | 
CCc1[nH]nc2c1C(=O)c1c(NC(=O)CN3CCC(CN)CC3)cccc1-2 | 1300 | 240 | 

Structure (SMILES) | IC50 [1] [nM] | IC50 [2] [nM] | also measured
CC(=O)Nc1cccc2c1C(=O)c1c-2n[nH]c1-c1ccncc1 | 1300 | 76 | 
CC(=O)Nc1cccc2c1C(=O)c1c-2n[nH]c1-c1ccc(N(C)C)cc1 | 310 | 320 | 
CCCc1ccc(-c2[nH]nc3c2C(=O)c2c(NC(C)=O)cccc2-3)cc1 | 1900 | 490 | 
CC(=O)Nc1cccc2c1C(=O)c1c-2n[nH]c1-c1ccc(Oc2ccccc2)cc1 | > 2500 | > 2500 | 
CCCc1[nH]nc2c1C(=O)c1c(NC(C)=O)cccc1-2 | > 3700 | > 3700 | 
NCC1CCN(CC(=O)Nc2cccc3c2C(=O)c2c-3n[nH]c2C2CC2)CC1 | 430 | 55 | 
NCC1CCN(CC(=O)Nc2cccc3c2C(=O)c2c-3n[nH]c2C2CCCCC2)CC1 | 360 |  | 
Cn1ccc(-c2[nH]nc3c2C(=O)c2c(NC(N)=O)cccc2-3)c1 | 130 | 26 | IC50 (HCT-116): 64 nM
CC(=O)Nc1cccc2c1C(=O)c1c-2n[nH]c1C(C)C | > 3700 | 840 | 
NCC1CCN(CC(=O)Nc2cccc3c2C(=O)c2c-3n[nH]c2-c2ccc(N3CCOCC3)cc2)CC1 | 18 | 26 | IC50 (HCT-116): 110 nM
CN1CCN(CC(=O)Nc2cccc3c2C(=O)c2c-3n[nH]c2-c2ccc(N(C)C)cc2)CC1 | 55 | 29 | 
CN(C)c1ccc(-c2[nH]nc3c2C(=O)c2c(NC(=O)CN4CCC(O)CC4)cccc2-3)cc1 | 50 | 33 | 
CCc1ccc(-c2[nH]nc3c2C(=O)c2c(NC(C)=O)cccc2-3)cc1 | 640 | 280 | 
CC(C)c1n[nH]c2c1C(=O)c1c(NC(=O)CN3CCC(C(N)=O)CC3)cccc1-2 | > 1300 | 21 | IC50 (HCT-116): 290 nM
CCCCc1[nH]nc2c1C(=O)c1c(NC(C)=O)cccc1-2 | > 3500 | > 3500 | 
CC(=O)Nc1cccc2c1C(=O)c1c-2n[nH]c1C1CCCCC1 | > 3200 | 1100 | 
NC(=O)Nc1cccc2c1C(=O)c1c-2n[nH]c1-c1ccco1 | 840 | 86 | 
CSc1ccc(-c2[nH]nc3c2C(=O)c2c(NC(C)=O)cccc2-3)cc1 | 340 | 120 | 
CC(=O)Nc1cccc2c1C(=O)c1c-2n[nH]c1-c1cccnc1 | > 1600 | 770 | 
